Compound activity: PubChem BioAssay, several laboratories
Rows were chosen to be rich in hits. Some 5.4% of all compounds tested hit in one or more screens of this group.
PostGolgi ctrl: inhibits growth of the yeast control strain | AID 738 | 5% of 98,000 active | efflux-deficient yeast background strain, growth absorbance A615, 16 h | inhibition, % at 10 µM
HePTP inh: blocks human HePTP tyrosine phosphatase; inhibition, % at 20 µM; AID 521; recombinant HePTP phosphatase activity, OD absorbance; 0.64% of 110,000 active; P35236; in the data active = inhibition above about 50%
Target sequence (P35236 whole entry, looked up): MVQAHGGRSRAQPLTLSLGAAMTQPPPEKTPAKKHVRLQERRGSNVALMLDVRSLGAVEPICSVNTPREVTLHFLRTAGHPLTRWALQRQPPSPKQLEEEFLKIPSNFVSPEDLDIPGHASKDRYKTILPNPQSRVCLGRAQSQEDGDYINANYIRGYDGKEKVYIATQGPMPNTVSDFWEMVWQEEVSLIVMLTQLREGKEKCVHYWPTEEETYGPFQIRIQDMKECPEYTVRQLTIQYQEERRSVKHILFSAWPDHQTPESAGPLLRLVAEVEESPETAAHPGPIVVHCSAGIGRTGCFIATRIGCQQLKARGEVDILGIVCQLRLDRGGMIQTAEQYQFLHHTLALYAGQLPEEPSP
PostGolgi yeast: growth inhibition of a yeast mutant, post-Golgi transport screen; post-Golgi transport phenotypic cell assay; 0.9% of 98,000 active; inhibition, % at 10 µM;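 note: yeast cells grown in 1536-well plates; yeast grown about 18 h at 30C before absorbance read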
PLAP activator: activators of human placental alkaline phosphatase | purified PLAP enzyme, luminescent substrate read-out; stronger effect = higher value | activation fold at 20 µM | 1.2% of 96,000 active; in the data active = activation fold above about 2
E coli WT exp: blocks growth of wild type E. coli BW25113; OD600 absorbance; growth inhibition, % at 100 µM; 0.15% of 98,000 active; AID 710;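 active = growth inhibition above about 50% at one test dose, limit read from the data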;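 note: growth measured after 20 h incubation at 37 °C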
Ecoli tolC: E. coli tolC mutant growth inhibition. growth inhibition, % at 10 µM (by protocol). AID 573. 2.2% of 65,000 active. E. coli BW25113 tolC mutant growth, OD615;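 active = growth inhibition at or above a cutoff equal to the mean over every tested compound plus 3 SD, cut at about 60% in these data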;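 note: growth measured after 20 h incubation at 37 °C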
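Signal: optical density read at 615 nm; Assay system: E. coli ΔtolC::kan strain BW25113; Times: 20 h incubation with compound, 37 °C; Dosing: 10 µM final, single dose.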
Hits are given with their value; i = inactive; nt = no result given. Cut-off read from the data, not from the text of the source, unless noted: active = inhibition above about 30%; inactive = the rest.

SMILES	PostGolgi ctrl	HePTP inh	PostGolgi yeast	PLAP activator	E coli WT exp	Ecoli tolC
Cc1nnc(C)n1/N=C/c1cc(Br)cc(Br)c1O	i	i	i	i	51	i
O=P(Cc1nnco1)(c1ccccc1)c1ccccc1	i	i	i	2.1	i	i
CCOC(=O)c1cnn(-c2ccccc2)c1-n1cccc1C(=O)C(=O)Nc1ccccc1	31	nt	i	i	i	nt
CCc1nnc(NC(=O)CSc2nnc(C3CCCCC3)n2-c2ccccc2)s1	i	i	i	i	i	i
CCc1cc2cc(C(=O)N3CCN(Cc4ccccc4)CC3)sc2s1	35	i	i	i	i	98
O=C(c1n[nH]c2ccccc12)N1CCN(S(=O)(=O)c2ccc3ccccc3c2)CC1	56	i	i	i	i	i
Cn1c(C(=O)OCC(=O)NCc2ccco2)cc2sccc21	i	i	i	i	i	i
N/C(=N\OC(=O)CCC1CCCCC1)c1ccc([N+](=O)[O-])cc1	i	nt	i	i	i	nt
CCn1cc(C(=O)O)c(=O)c2cnc(N3CCN(C(=O)Nc4ccccc4)CC3)nc21	nt	nt	nt	nt	nt	100.0
CC1CC(C)CN(C(=O)c2ccc3c(c2)N(Cc2ccccc2)CCS3)C1 (stereo not drawn)	75	nt	88	i	i	nt
CCc1nc(SCC(=O)NNC(=O)C(C)C)c2ccccc2n1	i	nt	i	2	i	nt
CNC(=S)Nc1ccc(C23CC4CC(CC(C4)C2)C3)cc1	nt	i	nt	nt	nt	nt
Cc1cc(NC(=O)c2cnn3c(C(F)F)cc(C4CC4)nc23)no1	i	i	i	i	i	i
Cc1cc(N2CCN(c3ccccc3)CC2)nc(-n2nc(C)cc2C)n1	i	i	i	i	i	71
O=C(NCc1ccco1)c1ccc2snnc2c1	i	i	i	nt	i	i
CCOC(=O)C1CCN(C(c2ccc(OC)c(OC)c2)c2sc3nc(C)nn3c2O)CC1 (stereo not drawn)	i	i	i	i	i	i
Cc1cccc(NC(=O)c2cccc(NS(=O)(=O)c3ccc(Cl)cc3)c2)c1	i	nt	i	i	i	nt
CCOC1(OCC)N=C(N)C2(C#N)C(c3cccc(OC)c3OC)C12C#N (stereo not drawn)	i	i	i	i	i	i
COc1cccc(C2CC(c3ccc(C)cc3)n3ncnc3N2)c1 (stereo not drawn)	i	i	i	i	i	i
Cc1[nH]n2c(=O)c3c(nc2c1-c1ccc(Cl)cc1)CCC3	i	i	i	i	i	99.8
Cc1ccc2c3c1C1(C(=O)N3C(C)(C)CC2C)C(C#N)=C(N)Oc2cc(O)ccc21 (stereo not drawn)	i	i	i	i	i	97
Clc1cccc(Nc2ncnc3ccc(Br)cc23)c1	46	nt	i	i	i	nt
O=C(Nc1nc(SCc2ccc(F)cc2)ns1)c1ccco1	nt	nt	nt	nt	nt	81
O=C(NCc1ccc2[nH]c3c(c2c1)CCCC3)N1CCOCC1	30	i	i	i	i	i
CN(C)c1ccc(NC(=O)CN2CCN(CC(=O)Nc3ccc(F)cc3)CC2)cc1	i	i	i	i	i	i
SMILES	PostGolgi ctrl	HePTP inh	PostGolgi yeast	PLAP activator	E coli WT exp	Ecoli tolC
CCNC(=S)NNC(=O)c1cc(C2CC2)nc2ccccc12	i	nt	i	2.1	i	nt
O=S(=O)(c1ccc2nc(Cc3cccc(C(F)(F)F)c3)[nH]c2c1)N1CCOCC1	i	i	i	i	i	i
Cc1ccccc1NC(=O)Cc1nnc(SCc2ccc(Cl)c(Cl)c2)n1C	i	nt	i	i	i	nt
COc1cc(/C=C2/SC(=S)N(CC(=O)O)C2=O)cc(Cl)c1O	nt	98	nt	nt	nt	nt
Cc1nc(SCc2nc3ccccc3[nH]2)c2oc3ccccc3c2n1	38	i	i	i	i	i
COc1ccc(C(=O)NC23CC4CC(CC(C4)C2)C3)cc1OC	nt	i	nt	nt	nt	nt
CCC(C)NC(=O)Nc1ccccc1C (stereo not drawn)	i	nt	i	i	i	nt
O=C(c1ccccc1CCc1ccccc1)N1CCN(c2ccccn2)CC1	i	i	i	i	i	79
COCCNC(=O)CN(CC1CCCO1)C(=O)CCC(=O)Nc1ccccn1 (stereo not drawn)	i	i	i	i	i	i
Cc1ccc2[nH]c(=O)c(CN(CC3CCCO3)S(=O)(=O)c3cccc4nsnc34)cc2c1 (stereo not drawn)	i	i	i	i	i	i
CCc1cc2cc(C)c(C)cc2nc1SCC(=O)NNC(=O)c1ccco1	i	nt	i	i	i	nt
O=C(Nc1ccccn1)c1ccc(NC(=O)c2ccco2)cc1	35	i	i	i	i	i
CCn1c(C(=O)NCCCc2ccccc2)cc2sccc21	nt	i	nt	nt	nt	81
O=C(CSCc1ccco1)Nc1cc(C(F)(F)F)ccc1N1CCOCC1	i	i	i	i	i	i
c1cncc(-c2nn3c(Cn4nnc5ccccc54)nnc3s2)c1	i	i	i	i	i	i
CCN(CC)c1ccc(C(=O)Nc2cccc(F)c2)cc1	i	i	i	i	i	62
COc1ccc(C2C(C#N)=C(N)N(c3sc4c(c3C#N)CCCC4)C3=C2C(=O)CC(C)(C)C3)cc1 (stereo not drawn)	i	nt	i	i	i	nt
O=C(Nc1ccc(S(=O)(=O)N2CCCCC2)cc1)c1ccc(CN2CCc3ccccc3C2)cc1	54	nt	i	i	i	nt
O=C1CC(Sc2nnc(-c3ccccc3O)o2)C(=O)N1c1ccccc1 (stereo not drawn)	i	i	i	i	i	i
Clc1ccc(/C=C/c2nc3ccccc3[nH]2)c(Cl)c1	75	nt	i	i	i	nt
CC1=NNC(=O)C1CC(=O)N/N=C/c1ccc(Cl)cc1Cl (stereo not drawn)	nt	i	nt	nt	nt	nt
O=C1N=c2ccccc2=C1c1sc(=S)n(CC2CCCO2)c1O (stereo not drawn)	i	i	i	i	i	i
COc1ccc(N2C(=O)CCC(C(=O)N3CCOCC3)C2c2ccc(F)cc2)cc1 (stereo not drawn)	i	i	i	i	i	i
Cc1ccc(-c2cc(C(F)F)nc(NCc3cccnc3)n2)cc1	44	i	i	nt	i	i
Cc1ccc(C)c(S(=O)(=O)NC(C)C(=O)Nc2ccc(-c3nc4ccccc4s3)cc2)c1 (stereo not drawn)	33	nt	i	i	i	nt
SMILES	PostGolgi ctrl	HePTP inh	PostGolgi yeast	PLAP activator	E coli WT exp	Ecoli tolC
COc1ccc(-c2nc(N)ncc2-c2csc(C)n2)c(O)c1	i	i	i	i	i	i
CCOC(=O)c1ccc(S(=O)(=O)Nc2ccc3cn[nH]c3c2)cc1	i	nt	i	i	i	nt
CC1CCN(S(=O)(=O)c2cccc(C(=O)NCc3cccs3)c2)CC1	i	i	i	i	i	62
Cc1cc(N2CCN(C(c3ccccc3)c3ccccc3)CC2)n2ncnc2n1	i	i	i	i	i	82
CCNc1nc(NC(C)C)nc(N(C#N)C(C)C(=O)N(C)C)n1 (stereo not drawn)	i	i	i	nt	i	i
COc1ccc2cc(CCNC(=O)c3ccc(Br)o3)c(=O)[nH]c2c1	99	i	i	i	i	i
Clc1ccccc1C(c1nnnn1Cc1ccco1)N1CCN(Cc2ccco2)CC1 (stereo not drawn)	i	i	i	i	i	nt
